In ChEMBL document CHEMBL3797175, “Discovery of 6-(difluoro(6-(4-fluorophenyl)-[1,2,4]triazolo[4,3-b][1,2,4]triazin-3-yl)methyl)quinoline as a highly potent and selective c-Met inhibitor” (Eur J Med Chem, 2016):
pIC50: −log10 of the molar value. Calls of active or inactive are those of the source. No cut-off for these calls is given here.

Tests used:
[1] = Selectivity ratio of IC50 for human SNU1 cells to IC50 for human MKN45 cells; type: ADME, cell-based; details: mkn-45
[2] = Selectivity ratio of IC50 for human SGC7901 cells to IC50 for human EBC1 cells; type: ADME, cell-based; details: sgc-7901
Method in brief: (§1)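 Each cell line was seeded in 96-well plates, then exposed the next day to a range of compound concentrations for 72 h. Growth was read by SRB or MTT assay, and IC50 was fitted by a four-parameter concentration-response curve. Each concentration was run at least in triplicate, in at least 2 experiments. BaF3/TPR-Met are murine pre-B BaF3 cells transfected with TPR-MET cDNA and selected in puromycin.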

[3] = molecular target: T1, Hepatocyte growth factor receptor (Homo sapiens, UniProt P08581); assay: Inhibition of c-Met in human MKN45 cells assessed as reduction in ERK phosphorylation at Tyrosine 204 at 10 nM after 1 hr by Western blot analysis; type: cell-based; details: MKN-45
Method in brief: (§2)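 EBC-1 or MKN45 cells treated with compound 1 h at 37 °C without HGF, then lysed in 1× SDS sample buffer. Lysates run on 10% SDS-PAGE and transferred to nitrocellulose. Probed with antibodies to c-Met, phospho-c-Met, phospho-ERK1/2, phospho-AKT, AKT and GAPDH, then HRP secondary. ECL detection.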

[4] = Selectivity ratio of IC50 for human PANC1 cells to IC50 for human EBC1 cells; type: ADME, cell-based; details: panc-1; method in brief: as §1
[5] = Selectivity ratio of IC50 for human NCI-H358 cells to IC50 for human MKN45 cells; type: ADME, cell-based
Method in brief: (§3)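 Both IC50s in each ratio come from one proliferation assay. Cells were seeded and exposed the next day to a range of concentrations for 72 h, then read by SRB or MTT. IC50s were fitted by four-parameter concentration–response, with each concentration at least in triplicate and at least 2 experiments. BaF3/TPR-Met is murine pre-B BaF3 transfected with TPR-MET and puromycin-selected.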

[6] = AUC (0 to infinity) in Sprague-Dawley rat at 10 mg/kg, po administered as single dose; type: ADME, organism-based; set-up: dose 10 mg/kg, route oral, time infinity; details: in vivo
[7] = molecular target: Platelet-derived growth factor receptor beta (Homo sapiens) (UniProt P09619); assay: Inhibition of recombinant PDGFRbeta (unknown origin) using poly (Glu, Tyr) 4:1 as substrate at 1000 nM incubated for 60 mins by ELISA relative to control
Method in brief: (§4)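 Recombinant tyrosine kinases assayed on wells precoated with poly(Glu,Tyr)4:1 (20 µg/mL). ATP 10 µmol/L in HEPES pH 7.4 buffer with MgCl2, MnCl2, Na3VO4 and DTT; compound in 1% DMSO, 1% DMSO as control. Reaction 60 min at 37 °C. Phosphotyrosine detected with PY99 and HRP anti-mouse, o-phenylenediamine, A490. Inhibition % relative to control; two experiments.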

[8] = Selectivity ratio of IC50 for human Calu3 cells to IC50 for mouse BAF3 cells expressing TPR-MET; type: ADME, cell-based; method in brief: as §3
[9] = Selectivity ratio of IC50 for human HCT116 cells to IC50 for human MKN45 cells; type: ADME, cell-based; details: hct-116; method in brief: as §3
[10] = molecular target: Tyrosine-protein kinase receptor UFO (Homo sapiens, UniProt P30530); assay: Inhibition of recombinant AXL (unknown origin) using poly (Glu, Tyr) 4:1 as substrate incubated for 60 mins by ELISA
[11] = molecular target: Tyrosine-protein kinase receptor UFO (Homo sapiens) (UniProt P30530); details: 1000 nM
[12] = Selectivity ratio of IC50 for human PANC1 cells to IC50 for mouse BAF3 cells expressing TPR-MET; type: ADME, cell-based; method in brief: as §1
[13] = molecular target: T1, Hepatocyte growth factor receptor; assay: Inhibition of c-Met phosphorylation at Tyrosine 1235 in HGF stimulated human U87MG cells at 10 nM after 1 hr by Western blot analysis; type: cell-based; details: U-87MG ATCC
Method in brief: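 U87MG cells serum-starved 24 h, pretreated with compound 1 h at 37 °C, then stimulated with HGF (100 ng/mL) for 15 min. Lysed in 1× SDS sample buffer, resolved by 10% SDS-PAGE and blotted to nitrocellulose. Probed for phospho-c-Met, phospho-ERK1/2, phospho-AKT and totals, with GAPDH as loading control. ECL detection.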

[14] = molecular target: Insulin-like growth factor 1 receptor (Homo sapiens) (UniProt P08069); assay: Inhibition of recombinant IGF1R (unknown origin) using poly (Glu, Tyr) 4:1 as substrate at 1000 nM incubated for 60 mins by ELISA relative to control; method in brief: as §4
[15] = Selectivity ratio of IC50 for human NCI-H596 cells to IC50 for mouse BAF3 cells expressing TPR-MET; type: ADME, cell-based; method in brief: as §3
[16] = molecular target: Ephrin type-A receptor 2 (Homo sapiens) (UniProt P29317); assay: Inhibition of recombinant EPHA2 (unknown origin) using poly (Glu, Tyr) 4:1 as substrate at 1000 nM incubated for 60 mins by ELISA relative to control; method in brief: as §4
[17] = Selectivity ratio of IC50 for human MGC803 cells to IC50 for human EBC1 cells; type: ADME, cell-based; details: mgc-803; method in brief: as §3
[18] = Selectivity ratio of IC50 for human SPCA4 cells to IC50 for human EBC1 cells; type: ADME, cell-based; details: spc-a4
[19] = molecular target: TPR/MET fusion protein (Mus musculus) (UniProt P16056+F6ZDS4); assay: Inhibition of TPR-MET phosphorylation in mouse BAF3 cells at 10 nM after 1 hr by Western blot analysis; type: cell-based
Method in brief: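 BaF3 stably expressing TPR-MET (puromycin-selected), grown with IL-3-conditioned medium. Treated 1 h at 37 °C, lysed in SDS sample buffer. 10% SDS-PAGE and immunoblot for phospho-c-Met, phospho-ERK1/2, phospho-AKT and totals; ECL detection.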

[20] = molecular target: T1, Hepatocyte growth factor receptor; assay: Inhibition of c-Met phosphorylation at Tyrosine 1235 in human MKN45 cells at 10 nM after 1 hr by Western blot analysis; type: cell-based; details: MKN-45; method in brief: as §2
[21] = Selectivity ratio of IC50 for human SPCA1 cells to IC50 for human EBC1 cells; type: ADME, cell-based; details: SPCA1 cells versus EBC1 cells
NCI-H460 = assay: Antiproliferative activity against human NCI-H460 cells after 72 hrs by SRB or MTT assay; type: functional, cell-based; details: NCI-H460, 72 h
Method in brief: (§5)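 Cells seeded, exposed next day to a range of concentrations for 72 h. Growth read by sulforhodamine B or MTT. IC50 from four-parameter concentration-response fit. Each concentration tested at least in triplicate, with at least 2 experiments.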

[22] = molecular target: Epidermal growth factor receptor (Homo sapiens) (UniProt P00533); assay: Inhibition of recombinant EGFR (unknown origin) using poly (Glu, Tyr) 4:1 as substrate at 1000 nM incubated for 60 mins by ELISA relative to control; method in brief: as §4
Mus musculus = assay: Toxicity in athymic nude mouse xenografted with human EBC1 cells assessed as body weight loss at 6.25 to 25 mg/kg, po bid for 21 days measured twice a week during compound dosing; type: organism-based; details: in vivo, 504 h
Method in brief: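 Nude mice carrying s.c. EBC-1 tumor fragments, randomized at 100–200 mm³ (n=6 treated, n=12 vehicle). Dosed orally twice daily for 21 days. Body weight and caliper tumor volume measured twice weekly.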

[23] = Antiproliferative activity against human SMMC7721 cells after 72 hrs by SRB or MTT assay; type: functional, cell-based; details: SMMC-7721, 72 h; method in brief: as §5

T1 sequence (P08581 whole entry): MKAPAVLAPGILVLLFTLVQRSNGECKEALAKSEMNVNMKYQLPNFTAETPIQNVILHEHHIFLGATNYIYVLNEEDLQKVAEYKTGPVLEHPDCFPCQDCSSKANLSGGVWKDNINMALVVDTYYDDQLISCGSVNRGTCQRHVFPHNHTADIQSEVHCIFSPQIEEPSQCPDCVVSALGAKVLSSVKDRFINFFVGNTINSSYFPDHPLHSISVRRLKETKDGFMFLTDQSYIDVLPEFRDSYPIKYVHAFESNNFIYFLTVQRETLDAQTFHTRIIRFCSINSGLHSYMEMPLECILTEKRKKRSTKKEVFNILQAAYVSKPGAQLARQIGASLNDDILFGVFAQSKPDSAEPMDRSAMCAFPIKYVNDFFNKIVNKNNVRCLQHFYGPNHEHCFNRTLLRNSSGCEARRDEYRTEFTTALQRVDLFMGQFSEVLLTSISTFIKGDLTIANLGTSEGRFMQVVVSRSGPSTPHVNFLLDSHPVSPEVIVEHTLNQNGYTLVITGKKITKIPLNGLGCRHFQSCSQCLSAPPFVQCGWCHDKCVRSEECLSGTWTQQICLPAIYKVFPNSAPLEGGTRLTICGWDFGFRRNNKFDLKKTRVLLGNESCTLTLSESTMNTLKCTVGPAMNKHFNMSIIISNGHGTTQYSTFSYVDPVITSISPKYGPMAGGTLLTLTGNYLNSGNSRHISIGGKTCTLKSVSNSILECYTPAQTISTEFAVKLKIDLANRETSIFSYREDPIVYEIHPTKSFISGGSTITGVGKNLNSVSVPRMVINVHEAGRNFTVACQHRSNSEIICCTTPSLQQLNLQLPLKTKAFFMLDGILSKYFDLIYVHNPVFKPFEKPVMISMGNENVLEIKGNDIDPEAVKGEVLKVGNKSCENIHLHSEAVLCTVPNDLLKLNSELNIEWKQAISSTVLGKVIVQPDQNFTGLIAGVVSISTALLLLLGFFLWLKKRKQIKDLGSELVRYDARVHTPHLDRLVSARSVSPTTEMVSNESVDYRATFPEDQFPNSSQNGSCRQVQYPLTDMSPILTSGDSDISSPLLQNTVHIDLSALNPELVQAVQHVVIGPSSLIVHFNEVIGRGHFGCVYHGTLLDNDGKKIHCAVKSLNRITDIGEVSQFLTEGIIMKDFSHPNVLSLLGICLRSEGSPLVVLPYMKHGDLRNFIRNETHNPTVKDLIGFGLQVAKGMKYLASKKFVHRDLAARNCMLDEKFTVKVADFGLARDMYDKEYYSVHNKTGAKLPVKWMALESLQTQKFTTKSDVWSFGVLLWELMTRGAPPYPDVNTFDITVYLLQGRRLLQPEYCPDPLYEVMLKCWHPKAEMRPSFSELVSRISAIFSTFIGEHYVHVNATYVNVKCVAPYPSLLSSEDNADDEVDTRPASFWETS
Chain of TPR/MET fusion protein (Mus musculus) (F6ZDS4 whole entry partner, the tested form may be a part): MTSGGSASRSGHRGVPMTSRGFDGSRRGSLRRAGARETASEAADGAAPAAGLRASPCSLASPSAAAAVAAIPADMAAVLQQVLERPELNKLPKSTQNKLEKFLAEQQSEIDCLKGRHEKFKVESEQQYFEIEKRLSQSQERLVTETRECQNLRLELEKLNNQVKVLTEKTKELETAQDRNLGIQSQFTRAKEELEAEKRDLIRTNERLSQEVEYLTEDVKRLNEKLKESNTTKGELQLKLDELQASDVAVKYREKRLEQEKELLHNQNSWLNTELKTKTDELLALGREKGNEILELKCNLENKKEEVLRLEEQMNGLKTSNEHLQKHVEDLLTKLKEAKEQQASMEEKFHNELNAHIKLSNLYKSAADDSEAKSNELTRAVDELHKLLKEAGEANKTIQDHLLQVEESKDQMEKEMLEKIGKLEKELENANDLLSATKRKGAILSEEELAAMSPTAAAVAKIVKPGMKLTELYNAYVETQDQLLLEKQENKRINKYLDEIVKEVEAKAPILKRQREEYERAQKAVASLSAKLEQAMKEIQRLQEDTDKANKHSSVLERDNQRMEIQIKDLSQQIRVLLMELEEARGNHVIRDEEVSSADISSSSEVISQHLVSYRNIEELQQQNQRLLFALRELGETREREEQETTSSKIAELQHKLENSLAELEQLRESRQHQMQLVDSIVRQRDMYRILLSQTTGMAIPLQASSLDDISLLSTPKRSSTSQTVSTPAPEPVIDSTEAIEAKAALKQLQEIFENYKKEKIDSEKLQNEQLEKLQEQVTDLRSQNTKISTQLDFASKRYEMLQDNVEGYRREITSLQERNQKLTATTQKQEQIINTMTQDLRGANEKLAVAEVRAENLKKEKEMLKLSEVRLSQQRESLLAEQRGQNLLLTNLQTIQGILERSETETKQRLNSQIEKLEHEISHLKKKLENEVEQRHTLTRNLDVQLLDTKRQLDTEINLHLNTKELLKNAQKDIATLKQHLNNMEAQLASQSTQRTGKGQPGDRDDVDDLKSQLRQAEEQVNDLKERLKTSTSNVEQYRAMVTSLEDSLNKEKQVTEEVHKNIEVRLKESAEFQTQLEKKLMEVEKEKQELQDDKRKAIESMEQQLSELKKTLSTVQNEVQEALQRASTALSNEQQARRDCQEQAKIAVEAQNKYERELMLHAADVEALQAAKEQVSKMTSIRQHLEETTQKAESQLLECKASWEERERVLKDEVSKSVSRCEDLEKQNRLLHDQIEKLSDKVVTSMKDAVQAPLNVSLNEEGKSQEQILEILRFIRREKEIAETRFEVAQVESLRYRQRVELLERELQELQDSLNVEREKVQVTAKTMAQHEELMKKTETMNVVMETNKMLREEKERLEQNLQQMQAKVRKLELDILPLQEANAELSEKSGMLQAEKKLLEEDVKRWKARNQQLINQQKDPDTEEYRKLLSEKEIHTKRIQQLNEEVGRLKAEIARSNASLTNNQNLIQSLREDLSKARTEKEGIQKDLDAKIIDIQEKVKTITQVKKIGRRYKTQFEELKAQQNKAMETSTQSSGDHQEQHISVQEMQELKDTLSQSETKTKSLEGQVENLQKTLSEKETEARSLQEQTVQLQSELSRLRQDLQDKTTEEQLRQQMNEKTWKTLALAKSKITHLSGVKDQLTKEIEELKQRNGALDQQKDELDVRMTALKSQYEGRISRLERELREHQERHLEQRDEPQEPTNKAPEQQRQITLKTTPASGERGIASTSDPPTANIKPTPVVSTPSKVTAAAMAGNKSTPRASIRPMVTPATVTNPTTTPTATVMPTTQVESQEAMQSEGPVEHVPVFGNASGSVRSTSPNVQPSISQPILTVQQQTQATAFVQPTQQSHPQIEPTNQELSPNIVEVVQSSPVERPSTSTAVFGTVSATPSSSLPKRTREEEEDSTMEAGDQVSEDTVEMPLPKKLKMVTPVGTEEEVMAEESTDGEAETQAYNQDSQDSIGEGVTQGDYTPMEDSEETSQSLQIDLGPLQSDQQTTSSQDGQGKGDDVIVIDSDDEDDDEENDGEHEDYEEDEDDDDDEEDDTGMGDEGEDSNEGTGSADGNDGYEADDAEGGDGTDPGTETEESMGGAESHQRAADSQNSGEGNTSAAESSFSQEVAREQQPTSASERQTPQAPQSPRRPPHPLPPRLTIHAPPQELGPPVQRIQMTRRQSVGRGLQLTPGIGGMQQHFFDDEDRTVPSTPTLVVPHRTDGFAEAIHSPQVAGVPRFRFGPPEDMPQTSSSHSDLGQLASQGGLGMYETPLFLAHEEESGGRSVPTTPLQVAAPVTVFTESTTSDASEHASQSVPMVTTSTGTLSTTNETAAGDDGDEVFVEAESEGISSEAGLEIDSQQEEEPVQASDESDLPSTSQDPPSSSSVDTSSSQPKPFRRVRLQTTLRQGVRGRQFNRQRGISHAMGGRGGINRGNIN
Chain of TPR/MET fusion protein (Mus musculus) (P16056 25-1379 limits assumed): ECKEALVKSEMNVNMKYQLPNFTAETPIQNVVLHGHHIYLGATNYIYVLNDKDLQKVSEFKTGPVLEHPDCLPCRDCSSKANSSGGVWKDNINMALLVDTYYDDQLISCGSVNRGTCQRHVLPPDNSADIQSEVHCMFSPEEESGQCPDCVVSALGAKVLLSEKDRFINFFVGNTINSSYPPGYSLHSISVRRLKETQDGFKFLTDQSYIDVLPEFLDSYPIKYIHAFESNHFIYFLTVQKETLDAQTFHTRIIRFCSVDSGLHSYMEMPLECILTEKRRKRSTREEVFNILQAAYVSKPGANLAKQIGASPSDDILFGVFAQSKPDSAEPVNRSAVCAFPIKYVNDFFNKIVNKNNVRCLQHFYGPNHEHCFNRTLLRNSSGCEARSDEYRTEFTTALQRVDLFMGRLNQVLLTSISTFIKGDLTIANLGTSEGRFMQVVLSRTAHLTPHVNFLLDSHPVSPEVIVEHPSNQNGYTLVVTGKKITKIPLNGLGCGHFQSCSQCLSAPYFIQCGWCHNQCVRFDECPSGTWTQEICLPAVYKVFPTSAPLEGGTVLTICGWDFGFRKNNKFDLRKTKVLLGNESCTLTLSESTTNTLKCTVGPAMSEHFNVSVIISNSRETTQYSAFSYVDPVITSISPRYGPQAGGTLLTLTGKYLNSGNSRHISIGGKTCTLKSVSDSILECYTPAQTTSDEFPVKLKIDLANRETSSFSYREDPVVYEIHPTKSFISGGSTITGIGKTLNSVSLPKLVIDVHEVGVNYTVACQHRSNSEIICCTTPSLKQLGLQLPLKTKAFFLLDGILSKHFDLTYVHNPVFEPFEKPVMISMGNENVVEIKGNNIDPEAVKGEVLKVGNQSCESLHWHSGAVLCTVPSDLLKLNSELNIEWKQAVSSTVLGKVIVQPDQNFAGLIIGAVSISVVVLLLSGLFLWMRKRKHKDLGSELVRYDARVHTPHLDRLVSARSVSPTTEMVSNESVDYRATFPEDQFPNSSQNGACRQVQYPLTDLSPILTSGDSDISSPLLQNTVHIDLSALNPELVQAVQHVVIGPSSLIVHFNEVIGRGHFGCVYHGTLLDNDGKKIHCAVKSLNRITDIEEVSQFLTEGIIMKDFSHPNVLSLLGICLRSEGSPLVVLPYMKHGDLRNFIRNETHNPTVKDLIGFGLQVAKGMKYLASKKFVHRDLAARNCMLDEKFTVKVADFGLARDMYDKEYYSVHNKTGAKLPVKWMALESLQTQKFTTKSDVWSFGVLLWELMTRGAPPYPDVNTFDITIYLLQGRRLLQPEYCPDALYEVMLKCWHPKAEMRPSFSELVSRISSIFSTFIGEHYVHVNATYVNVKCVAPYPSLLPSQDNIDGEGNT

## Fc1ccc(-c2cnc3nnc(C(F)(F)c4ccc5ncccc5c4)n3n2)cc1
[1]
  Ratio IC50: 10000
[2]
  Ratio IC50: > 10000
[3]
  inhibition: Active
[4]
  Ratio IC50: 10000
[5]
  Ratio IC50: 10000
[6]
  AUC(0-inf): 2380 ng·h/mL
[7]
  inhibition: 19.6%
[8]
  Ratio IC50: > 10000
[9]
  Ratio IC50: 10000
[10]
  pIC50: < 6.00
[11]
  inhibition: 36%
[12]
  Ratio IC50: 10000
[13]
  inhibition: Active
[14]
  inhibition: 0.4%
[15]
  Ratio IC50: 10000
[16]
  inhibition: 6.1%
[17]
  Ratio IC50: > 10000
[18]
  Ratio IC50: > 10000
[19]
  inhibition: Active
[20]
  inhibition: Active
[21]
  selectivity ratio: > 10000
NCI-H460
  pIC50: < 5.00
[22]
  inhibition: 33.2%
Mus musculus
  Activity: Non-toxic
[23]
  pIC50: < 5.00
